Data: ChEMBL document CHEMBL3745678, “Novel β-Carboline/Hydroxamic Acid Hybrids Targeting Both Histone Deacetylase and DNA Display High Anticancer Activity via Regulation of the p53 Signaling Pathway” (J Med Chem, 2015)
The source made the active and inactive calls. The rule behind the calls is not given here.

Key:
Histone deacetylase = test: Inhibition of HDAC in human HeLa cell nuclear extract using Boc-Lys (Ac)-AMC as substrate after 60 mins by fluorometric analysis; format: cell-based
HCT-116 [1] = test: Potency index, ratio of SAHA IC50 to compound IC50 for human HCT116 cells; format: functional
How it was run: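 HCT116 cells seeded at 10^4 cells/ml and adhered overnight, then treated 48 h over a concentration series with 0.1% DMSO as control. MTT readout; IC50 derived from inhibition % = (1 − OD treated/OD control) × 100, three independent measurements. Index = SAHA IC50 ÷ compound IC50.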

Histone deacetylase 1 = Histone deacetylase 1 (Homo sapiens, UniProt Q13547); test: Inhibition of recombinant human HDAC1 using Boc-Lys (Ac)-AMC as substrate after 60 mins by fluorometric analysis
Histone deacetylase 1, sequence (Q13547 whole entry): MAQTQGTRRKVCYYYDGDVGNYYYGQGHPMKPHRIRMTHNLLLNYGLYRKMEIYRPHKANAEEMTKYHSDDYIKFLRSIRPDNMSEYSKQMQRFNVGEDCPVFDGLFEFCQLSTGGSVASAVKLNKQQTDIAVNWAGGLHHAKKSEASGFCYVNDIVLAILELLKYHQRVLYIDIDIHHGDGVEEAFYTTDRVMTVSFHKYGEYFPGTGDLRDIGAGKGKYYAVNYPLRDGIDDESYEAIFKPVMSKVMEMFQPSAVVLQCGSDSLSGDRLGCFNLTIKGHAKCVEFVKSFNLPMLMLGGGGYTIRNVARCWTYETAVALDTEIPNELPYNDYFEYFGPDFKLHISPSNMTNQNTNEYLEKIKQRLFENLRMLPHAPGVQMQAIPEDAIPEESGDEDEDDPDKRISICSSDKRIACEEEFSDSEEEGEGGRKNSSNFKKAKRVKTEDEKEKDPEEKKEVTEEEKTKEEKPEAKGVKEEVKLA

Histone deacetylase 8 = molecular target: T1, Histone deacetylase 8 (Homo sapiens, UniProt Q9BY41); test: Inhibition of recombinant human HDAC8 using Boc-Lys (Ac)-AMC as substrate after 60 mins by fluorometric analysis
T1 sequence (Q9BY41 whole entry): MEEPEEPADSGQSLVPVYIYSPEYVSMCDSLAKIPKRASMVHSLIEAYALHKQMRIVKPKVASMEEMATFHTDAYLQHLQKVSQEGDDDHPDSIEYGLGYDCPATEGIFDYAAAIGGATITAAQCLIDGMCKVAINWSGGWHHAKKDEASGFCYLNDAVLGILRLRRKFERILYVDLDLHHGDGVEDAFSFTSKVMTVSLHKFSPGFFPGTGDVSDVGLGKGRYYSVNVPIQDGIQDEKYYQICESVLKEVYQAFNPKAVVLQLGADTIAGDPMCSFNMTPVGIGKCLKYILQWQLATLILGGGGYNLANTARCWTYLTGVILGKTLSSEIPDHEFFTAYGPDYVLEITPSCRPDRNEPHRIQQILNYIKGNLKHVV

HCT-116 [2] = test: Induction of DNA damage in human HCT116 cells assessed as histone H2AX phosphorylation at S139 after 12 hrs by western blot analysis; format: functional, cell-based
How it was run: (§1)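 DNA-damage marker. HCT116 cells treated 12 h with compound or vehicle. Lysates immunoblotted with anti-H2AX S139ph, and β-actin served as the control. Relative levels were obtained by densitometric scanning; means ± SD of three separate experiments.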

[3] = Antiproliferative activity against human HCT116 cells assessed as cell viability after 48 hrs by MTT assay; format: functional, cell-based, HCT-116; conditions: for IC50: Homo sapiens, HCT-116, 48 h
SW480 = test: Antiproliferative activity against human SW480 cells assessed as cell viability after 48 hrs by MTT assay; format: functional, cell-based; conditions: SW480, 48 h
LoVo = test: Antiproliferative activity against human LoVo cells assessed as cell viability after 48 hrs by MTT assay; format: functional, cell-based
[4] = Antiproliferative activity against human SW620 cells assessed as cell viability after 48 hrs by MTT assay; format: functional, cell-based; conditions: SW-620, 48 h
[5] = molecular target: T2, Protein deacetylase HDAC6 (Homo sapiens, UniProt Q9UBN7); test: Inhibition of recombinant human HDAC6 using Boc-Lys (Ac)-AMC as substrate after 60 mins by fluorometric analysis
T2 sequence (Q9UBN7 whole entry): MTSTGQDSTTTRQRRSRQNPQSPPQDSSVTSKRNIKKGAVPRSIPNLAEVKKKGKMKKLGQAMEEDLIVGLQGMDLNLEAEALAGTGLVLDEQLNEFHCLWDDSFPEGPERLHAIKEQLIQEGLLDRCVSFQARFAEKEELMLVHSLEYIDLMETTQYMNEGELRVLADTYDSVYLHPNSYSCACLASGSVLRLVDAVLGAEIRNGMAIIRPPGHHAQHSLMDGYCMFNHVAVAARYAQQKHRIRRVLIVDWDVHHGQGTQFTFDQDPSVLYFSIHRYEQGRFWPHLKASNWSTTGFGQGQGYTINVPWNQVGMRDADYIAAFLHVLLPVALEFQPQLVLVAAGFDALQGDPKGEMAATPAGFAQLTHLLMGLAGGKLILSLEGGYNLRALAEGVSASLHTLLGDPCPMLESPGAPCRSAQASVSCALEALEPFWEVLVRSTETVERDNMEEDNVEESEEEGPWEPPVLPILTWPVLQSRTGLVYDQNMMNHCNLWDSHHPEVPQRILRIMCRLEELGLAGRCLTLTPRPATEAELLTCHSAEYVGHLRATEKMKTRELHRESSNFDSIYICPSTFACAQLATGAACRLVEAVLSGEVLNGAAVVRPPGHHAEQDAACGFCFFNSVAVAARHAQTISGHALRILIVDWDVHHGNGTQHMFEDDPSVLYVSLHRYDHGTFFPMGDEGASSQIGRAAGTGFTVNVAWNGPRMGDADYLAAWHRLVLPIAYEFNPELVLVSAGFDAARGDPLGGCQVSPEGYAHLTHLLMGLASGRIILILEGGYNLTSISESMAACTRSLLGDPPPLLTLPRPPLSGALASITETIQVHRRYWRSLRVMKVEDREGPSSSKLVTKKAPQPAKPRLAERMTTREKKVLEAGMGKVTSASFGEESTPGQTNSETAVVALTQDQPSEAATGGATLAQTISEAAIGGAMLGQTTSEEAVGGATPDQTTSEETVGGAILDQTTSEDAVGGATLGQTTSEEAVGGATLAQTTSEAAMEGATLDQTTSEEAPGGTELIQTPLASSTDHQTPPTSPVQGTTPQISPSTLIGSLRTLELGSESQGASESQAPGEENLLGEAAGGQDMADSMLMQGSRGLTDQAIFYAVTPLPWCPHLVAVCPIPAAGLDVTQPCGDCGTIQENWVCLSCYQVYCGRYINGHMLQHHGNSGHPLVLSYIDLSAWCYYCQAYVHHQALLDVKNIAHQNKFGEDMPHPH

HCT-116 [6] = test: Induction of DNA damage in human HCT116 cells assessed as histone H2AX phosphorylation at S139 at 1 to 5 uM after 12 hrs by western blot analysis; format: functional, cell-based; how it was run: as §1
[7] = molecular target: Cellular tumor antigen p53 (Homo sapiens) (UniProt P04637); test: Induction of p53 activation in human HCT116 cells assessed as upregulation of p21 expression at 1 to 5 uM after 12 hrs by western blot analysis; format: cell-based; conditions: HCT-116
Cellular tumor antigen p53 (Homo sapiens), sequence (P04637 whole entry, looked up): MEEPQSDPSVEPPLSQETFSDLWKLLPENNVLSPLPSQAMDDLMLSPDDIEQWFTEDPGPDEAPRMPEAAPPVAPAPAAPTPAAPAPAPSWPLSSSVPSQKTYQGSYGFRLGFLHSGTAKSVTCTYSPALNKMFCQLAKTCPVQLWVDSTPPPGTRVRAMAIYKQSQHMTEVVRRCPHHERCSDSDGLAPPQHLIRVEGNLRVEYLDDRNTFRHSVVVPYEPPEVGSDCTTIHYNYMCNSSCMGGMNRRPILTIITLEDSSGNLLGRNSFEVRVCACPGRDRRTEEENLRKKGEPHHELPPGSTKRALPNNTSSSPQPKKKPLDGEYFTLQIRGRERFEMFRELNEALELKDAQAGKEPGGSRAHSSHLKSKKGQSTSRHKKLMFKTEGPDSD
How it was run: (§2)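 HCT116 cells exposed 12 h to compound or vehicle, then lysed on ice in PBS with 1% NP-40, 0.5% deoxycholate, 0.1% SDS and protease inhibitors. Up to 50 µg protein run on SDS-PAGE and immunoblotted for phospho-p53 (Ser15), p53 and p21. Bands quantified by densitometry against β-actin; mean ± SD of three experiments.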

[8] = molecular target: Cellular tumor antigen p53 (Homo sapiens) (UniProt P04637); test: Activation of p53 in human HCT116 cell at 0.1 to 5 uM after 12 hrs by western blot analysis; format: cell-based; conditions: HCT-116; how it was run: as §2
HCT-116 [9] = test: Induction of caspase-3 cleavage in human HCT116 cells at 1 to 5 uM after 48 hrs by western blot analysis; format: functional, cell-based
How it was run: (§3)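 HCT116 cells treated 48 h with or without compound. Western blots probed for Bax, Bcl-2, cleaved caspase-3 and PARP. Band intensities relative to β-actin by densitometry; means ± SD from three separate experiments.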

HCT-116 [10] = test: Induction of PARP cleavage in human HCT116 cells at 1 to 5 uM after 48 hrs by western blot analysis; format: functional, cell-based; how it was run: as §3
[11] = molecular target: Cellular tumor antigen p53 (Homo sapiens) (UniProt P04637); test: Induction of p53 activation in human HCT116 cells assessed as upregulation of p21 expression at 0.1 to 5 uM after 12 hrs by western blot analysis; format: cell-based; conditions: HCT-116; how it was run: as §2
[12] = Cytotoxicity against rat IEC-18 cells assessed as survival after 48 hrs by MTT assay; format: cell-based
How it was run: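 HCT116 and rat IEC-18 cells incubated 48 h over a 0–5 µM range. Viability measured by MTT and expressed as % of control. GI50 taken from the inhibition curves; three independent experiments.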

[13] = Antitumor activity against human HCT116 cells xenografted in BALB/c mouse assessed as tumor weight at 90 mg/kg, po measured twice per week over 22 days (reference value: 1.38 +/- 0.13 g); format: functional, HCT-116
[14] = molecular target: Cellular tumor antigen p53 (Homo sapiens) (UniProt P04637); test: Activation of p53 in human HCT116 cells assessed as p53 phosphorylation at ser15 residue at 0.1 to 5 uM after 12 hrs by western blot analysis; format: cell-based; conditions: HCT-116; how it was run: as §2
HCT-116 [15] = test: Induction of apoptosis in human HCT116 cells at 5 uM after 48 hrs by annexin V-FITC/propidium iodide staining-based flow cytometric analysis; format: functional
How it was run: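 HCT116 cells cultured overnight, then exposed in triplicate for 48 h to 0.1, 1.0 or 5.0 µM, SAHA 5.0 µM or vehicle. Stained with FITC-Annexin V/PI for 15 min at room temperature.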

HCT-116 [16] = test: Induction of DNA damage in human HCT116 cells assessed as histone H2AX phosphorylation at S139 at 20 uM after 12 hrs by western blot analysis; format: functional, cell-based
How it was run: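 HCT116 cells treated for 12 h, then lysed on ice in PBS with 1% Nonidet P-40, 0.5% sodium deoxycholate, 0.1% SDS and protease inhibitors. Up to 50 µg protein run on SDS-PAGE and blotted to PVDF. Probed overnight at 4 °C with anti-H2AX S139ph, with ECL detection. Band intensity scanned relative to β-actin, three separate experiments.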

## COc1ccc(-c2nc(NC(=O)NCCCC(=O)NO)cc3c4ccccc4n(C)c23)cc1
Histone deacetylase
  IC50: 0.51 µM
HCT-116 [1]
  Ratio IC50: 4
Histone deacetylase 1
  IC50: 0.24 µM
Histone deacetylase 8
  IC50: 0.57 µM
HCT-116 [2]
  Activity: Dose-dependent effect
[3]
  IC50: 1.33 µM
SW480
  IC50: 3.15 µM
LoVo
  IC50: 3.02 µM
[4]
  IC50: 1.93 µM
[5]
  IC50: 0.15 µM
HCT-116 [6]
  Activity: Active
[7]
  Activity: Active

## O=C(CCCCCCC(=O)Nc1ccccc1)NO [VORINOSTAT]
[8]
  Activity: inactive
HCT-116 [9]
  Activity: Active
HCT-116 [10]
  Activity: Active
[11]
  Activity: Active
[3]
  GI50: 4.64 µM
[12]
  GI50 at 48 h: 9.95 µM
[13]
  Activity: 0.62 g
[14]
  Activity: inactive
HCT-116 [15]
  Activity: 34.3%
HCT-116 [6]
  Activity: Active

## COc1ccc2c(c1)[nH]c1c(C)nccc12 [HARMINE]
Histone deacetylase
  IC50: > 10 µM
[3]
  IC50: 46.7 µM
LoVo
  IC50: 53.2 µM
[4]
  IC50: 42.8 µM
HCT-116 [16]
  Activity: Active
